≈ marks a conversion by molar mass, not a printed value.
How the values were obtained:
[1] = test system: Mycobacterium tuberculosis; experiment: Antimycobacterial activity against Mycobacterium tuberculosis 331/88 after 14 days by micromethod; type: functional; conditions: 331/88, 336 h
In short: (§1)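 Inocula: M. tuberculosis My 331/88 at 10^-3 dilution, M. avium My 330/88 at 10^-5, M. kansasii My 235/80 and clinical isolate 6509/96 at 10^-4. Compounds added in DMSO at 1000 down to 0.5 (twofold series). Read at 14 and 21 days, plus 7 days for M. kansasii. MIC taken as lowest concentration inhibiting growth.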

[2] = test system: Mycobacterium tuberculosis; experiment: Antimycobacterial activity against Mycobacterium tuberculosis 331/88 after 21 days by micromethod; type: functional; conditions: 331/88, 504 h; in short: as §1
[3] = test system: Mycobacterium avium; experiment: Antimycobacterial activity against isoniazid resistance Mycobacterium avium 330/88 after 14 days by micromethod; type: functional; conditions: 330/88, 336 h; in short: as §1
[4] = test system: Mycobacterium avium; experiment: Antimycobacterial activity against isoniazid resistance Mycobacterium avium 330/88 after 21 days by micromethod; type: functional; conditions: 330/88, 504 h; in short: as §1
[5] = test system: Mycobacterium kansasii; experiment: Antimycobacterial activity against Mycobacterium kansasii 6509/96 clinical isolate after 7 days by micromethod; type: functional; conditions: 6509/96, 168 h; in short: as §1
[6] = test system: Mycobacterium kansasii; experiment: Antimycobacterial activity against isoniazid resistance Mycobacterium kansasii 225/80 after 7 days by micromethod; type: functional; conditions: 225/80, 168 h
[7] = test system: Mycobacterium kansasii; experiment: Antimycobacterial activity against isoniazid resistance Mycobacterium kansasii 225/80 after 14 days by micromethod; type: functional; conditions: 225/80, 336 h
[8] = test system: Mycobacterium kansasii; experiment: Antimycobacterial activity against isoniazid resistance Mycobacterium kansasii 225/80 after 21 days by micromethod; type: functional; conditions: 225/80, 504 h
[9] = test system: Mycobacterium kansasii; experiment: Antimycobacterial activity against Mycobacterium kansasii 6509/96 clinical isolate after 14 days by micromethod; type: functional; conditions: 6509/96, 336 h; in short: as §1
[10] = test system: Mycobacterium kansasii; experiment: Antimycobacterial activity against Mycobacterium kansasii 6509/96 clinical isolate after 21 days by micromethod; type: functional; conditions: 6509/96, 504 h; in short: as §1
[11] = biological target: T1, Isocitrate lyase (Mycobacterium tuberculosis) (UniProt P9WKK7); experiment: Inhibition of Mycobacterium tuberculosis H37Rv isocitrate lyase expressed in Escherichia coli HB101 at 10 umol/L
T1 sequence (whole entry): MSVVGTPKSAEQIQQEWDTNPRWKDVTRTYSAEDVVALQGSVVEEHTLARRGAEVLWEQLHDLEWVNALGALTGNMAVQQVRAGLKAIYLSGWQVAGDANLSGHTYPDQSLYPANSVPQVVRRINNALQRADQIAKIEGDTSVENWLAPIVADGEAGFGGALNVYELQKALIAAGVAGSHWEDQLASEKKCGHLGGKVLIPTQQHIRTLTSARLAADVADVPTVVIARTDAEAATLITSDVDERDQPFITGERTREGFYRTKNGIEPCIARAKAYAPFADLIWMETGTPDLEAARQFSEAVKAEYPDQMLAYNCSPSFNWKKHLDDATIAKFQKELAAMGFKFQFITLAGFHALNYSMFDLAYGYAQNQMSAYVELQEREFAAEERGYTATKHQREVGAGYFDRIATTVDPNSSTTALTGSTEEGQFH
In short: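 Isocitrate lyase assayed per Dixon–Kornberg in 96-well format. Buffer: 50 mmol/L KH2PO4, 4 mmol/L MgCl2, 4 mmol/L phenylhydrazine, 12 mmol/L cysteine, pH 7.0. Glyoxylate phenylhydrazone read at 324 nm. Compounds added in DMSO, with DMSO-alone inhibition subtracted.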

[12] = test system: HepG2; experiment: Cytotoxicity against human HepG2 cells after 24 hrs by CellTiter-96 cell viability assay; type: functional, cell-based; conditions: HepG2, 24 h
In short: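 Hep G2 human hepatic cells (passage 12), 10,000 per well, grown 24 h at 37 °C, 5% CO2 in MEM with 1% glutamine, 10% FBS and 1% nonessential amino acids. Compounds in DMSO at eight increasing concentrations, quadruplicate, 24 h at 37 °C. Kit reagent added, 1.5 h at 37 °C, absorbance 490 nm. IC50 is the concentration reducing viability to 50% of control.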

[13] = Selectivity index, ratio of IC50 for human HepG2 cells to MIC for Mycobacterium tuberculosis 331/88 after 14 days; type: functional
In short: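 Cytotoxicity in Hep G2 cells (passage 12), 10,000 cells/well, in MEM with 10% FBS, 1% glutamine and 1% nonessential amino acids. Cells preincubated 24 h, 37 °C, 5% CO2. Compounds in DMSO at eight concentrations in quadruplicate, 24 h. MTS-type reagent added for 1.5 h, A490 read, IC50 taken at 50% viability. SI = this IC50 over the 14-day M. tuberculosis MIC.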

For `COc1ccc(Cl)cc1C(=S)Nc1ccc(Br)cc1O`, which MIC [1] is on record?
The MIC was 32 µM (≈ 11.9 µg/mL).

And the MIC [2]?
Its MIC is 32 µM (≈ 11.9 µg/mL).

And the MIC [3]?
Its MIC is 62.5 µM (≈ 23.3 µg/mL).

And the MIC [4]?
Its MIC is 125 µM (≈ 46.6 µg/mL).

What about the MIC [5] of the same molecule?
The MIC was 16 µM (≈ 5.96 µg/mL).

What about the MIC [6] of the same molecule?
Its MIC is 16 µM (≈ 5.96 µg/mL).

What about the MIC [7] of the same molecule?
Its MIC is 32 µM (≈ 11.9 µg/mL).

What about the MIC [8] of the same molecule?
Its MIC is 62.5 µM (≈ 23.3 µg/mL).

And the MIC [9]?
The MIC was 32 µM (≈ 11.9 µg/mL).

What about the MIC [10] of the same molecule?
Its MIC is 32 µM (≈ 11.9 µg/mL).

What about the inhibition [11] of the same molecule?
The inhibition was 7%.

And the IC50 [12]?
The IC50 was 7.6 µM.

And the “Selectivity Index” value [13]?
Its value is 0.24.

— ChEMBL document CHEMBL2086304, “Synthesis and in vitro antimycobacterial and isocitrate lyase inhibition properties of novel 2-methoxy-2'-hydroxybenzanilides, their thioxo analogues and benzoxazoles” (Eur J Med Chem, 2012)
